Reference: ChEMBL document CHEMBL1141149, “Novel fluorinated prodrugs for activation by carboxypeptidase G2 showing good in vivo antitumor activity in gene-directed enzyme prodrug therapy” (J Med Chem, 2005)

Assays:
[1] = Chemical half life period as substrates of CPG2 was determined; assay type: ADME
In short: (§1)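 Compounds diluted from 10 mM DMSO stocks to 100 μM final in CPG2 assay buffer (100 mM Tris-HCl pH 7.3, 260 μM ZnCl2), no enzyme. Remaining parent measured over time by repeat isocratic reverse-phase HPLC injections (10 mM ammonium acetate pH 5.0/methanol), UV at λmax. Half-life from one-phase exponential decay fit (max 1, min 0).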

[2] = molecular target: T1, Carboxypeptidase G2 (Pseudomonas aeruginosa (strain ATCC 15692 / PAO1 / 1C / PRS 101 / LMG12228)) (UniProt Q9I056); test: Kcat against carboxypeptidase G2 in inhibitory kinetic assay
T1 sequence (whole entry): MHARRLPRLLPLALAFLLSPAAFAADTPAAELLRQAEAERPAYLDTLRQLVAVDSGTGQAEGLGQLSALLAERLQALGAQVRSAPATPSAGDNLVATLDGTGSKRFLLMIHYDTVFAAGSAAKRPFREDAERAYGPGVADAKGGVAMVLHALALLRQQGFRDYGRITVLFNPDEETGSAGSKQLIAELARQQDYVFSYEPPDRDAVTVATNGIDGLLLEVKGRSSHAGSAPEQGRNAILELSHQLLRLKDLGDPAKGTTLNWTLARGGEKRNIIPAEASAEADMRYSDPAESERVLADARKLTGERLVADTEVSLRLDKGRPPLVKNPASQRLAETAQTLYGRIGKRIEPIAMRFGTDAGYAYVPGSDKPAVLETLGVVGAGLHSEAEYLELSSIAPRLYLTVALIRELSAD
In short: (§2)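 Prodrug 0.2–50 μM (25 concentrations) in CPG2 assay buffer (100 mM Tris-HCl pH 7.3, 260 μM ZnCl2) at 37 °C, ±50 mU CPG2. Absorbance change at wavelength of maximal prodrug/drug difference followed 1 min, non-enzymic change subtracted, converted to substrate loss. Km and kcat from Michaelis–Menten nonlinear fit.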

[3] = Ratio of IC50 of LacZ cell line to CPG2-expressing cell line; assay type: functional, Homo sapiens
In short: (§3)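 Selectivity ratio: IC50 in β-gal (LacZ) control MDA MB 361 cells divided by IC50 in CPG2- or stCPG2(Q)3-expressing cells, both from 1 h + 20 h exposure, 5-day regrowth SRB assay.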

[4] = Cytotoxicity aganist MDA MB361 cell line MDA MB 361 expressing stCPG2(Q)3 done for 1 hr with compound dissolved in DMSO; assay type: functional, cell-based; conditions: Homo sapiens, MDA-MB-361, 1 h
In short: (§4)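 Stably transfected MDA MB 361 lines (β-gal, cytoplasmic CPG2, or surface-tethered stCPG2(Q)3) in DMEM/10% FBS, confluent 6-well monolayers. Prodrug series 1 h, then equal concentration fresh solution added, 20 h more. Cells reseeded 2×10^3/well, grown 5 days; SRB staining, A540. IC50 by four-parameter logistic fit of % control growth.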

[5] = Half life period was determined; assay type: ADME; conditions: rat; in short: as §1
[6] = Cytotoxicity against MDA MB361 cell line MDA MB 361 expressing beta-galactosidase done for 1 h with compound dissolved in DMSO; assay type: functional, cell-based; conditions: Homo sapiens, MDA-MB-361, 1 h; in short: as §4
[7] = Ratio of IC50 of LacZ cell line to stCPG2(Q)3-expressing cell line; assay type: functional, Homo sapiens; in short: as §3
[8] = Cytotoxicity aganist MDA MB361 cell line MDA MB 361 expressing carboxypeptidase G2 done for 1 hr with compound dissolved in DMSO; assay type: functional, cell-based; conditions: Homo sapiens, MDA-MB-361, 1 h; in short: as §4
[9] = compound: O=C(O)CC[C@H](NC(=O)c1cc(F)c(N(CCI)CCI)c(F)c1F)C(=O)O; test: (§5) Km against carboxypeptidase G2 in inhibitory kinetic assay; conditions: Pseudomonas; in short: as §2
[10] = compound: O=C(O)CC[C@H](NC(=O)c1cc(F)c(N(CCCl)CCCl)c(F)c1F)C(=O)O; test: as §5; conditions: Pseudomonas; in short: as §2
[11] = compound: CS(=O)(=O)OCCN(CCCl)c1ccc(C(=O)N[C@@H](CCC(=O)O)C(=O)O)cc1; test: as §5; conditions: Pseudomonas; in short: as §2
[12] = compound: O=C(O)CC[C@H](NC(=O)c1cc(F)c(N(CCBr)CCBr)c(F)c1)C(=O)O; test: as §5; conditions: Pseudomonas; in short: as §2
[13] = compound: O=C(O)CC[C@H](NC(=O)c1cc(F)c(N(CCBr)CCBr)c(F)c1F)C(=O)O; test: as §5; conditions: Pseudomonas; in short: as §2
[14] = compound: O=C(O)CC[C@H](NC(=O)c1cc(F)c(N(CCI)CCI)c(F)c1)C(=O)O; test: as §5; conditions: Pseudomonas; in short: as §2
[15] = compound: O=C(O)CC[C@H](NC(=O)c1cc(F)c(N(CCCl)CCCl)c(F)c1)C(=O)O; test: as §5; conditions: Pseudomonas; in short: as §2

## O=C(O)CC[C@H](NC(=O)c1cc(F)c(N(CCI)CCI)c(F)c1F)C(=O)O
[1]
  half-life: 0.622 h
[2]
  K cat: 220 1/S
[3]
  Differential: >6
[4]
  IC50: 173 µM
[5]
  half-life: 6 h
[6]
  IC50: > 4000 µM
[7]
  Differential: >23
[8]
  IC50: 671 µM

## O=C(O)CC[C@H](NC(=O)c1cc(F)c(N(CCBr)CCBr)c(F)c1F)C(=O)O
[1]
  half-life: 0.382 h
[2]
  K cat: 825 1/S
[3]
  Differential: >49
[4]
  IC50: 50 µM
[5]
  half-life: 0.15 h
[6]
  IC50: > 4000 µM
[7]
  Differential: >80
[8]
  IC50: 82 µM

## O=C(O)CC[C@H](NC(=O)c1cc(F)c(N(CCCl)CCCl)c(F)c1)C(=O)O
[1]
  half-life: 4.9 h
[2]
  K cat: 732 1/S
[3]
  Differential: >95
[4]
  IC50: 26 µM
[5]
  half-life: 1.5 h
[6]
  IC50: > 4000 µM
[7]
  Differential: >150
[8]
  IC50: 42 µM

## CS(=O)(=O)OCCN(CCCl)c1ccc(C(=O)O)cc1
[1]
  half-life: 0.5 h

## O=C(O)CC[C@H](NC(=O)c1c(F)c(F)c(N(CCI)CCI)c(F)c1F)C(=O)O
[1]
  half-life: 2 h
[2]
  K cat: 0 1/S
[4]
  IC50: > 4000 µM
[6]
  IC50: > 4000 µM
[8]
  IC50: > 4000 µM

## O=C(O)CC[C@H](NC(=O)c1cc(F)c(N(CCI)CCI)c(F)c1)C(=O)O
[1]
  half-life: 0.15 h
[2]
  K cat: 1150 1/S
[3]
  Differential: 86
[4]
  IC50: 26 µM
[5]
  half-life: < 0.0833 h
[6]
  IC50: 3300 µM
[7]
  Differential: 127
[8]
  IC50: 39 µM

## O=C(O)CC[C@H](NC(=O)c1cc(F)c(N(CCBr)CCBr)c(F)c1)C(=O)O
[1]
  half-life: 0.0917 h
[2]
  K cat: 827 1/S
[3]
  Differential: >75
[4]
  IC50: 14 µM
[5]
  half-life: < 0.0833 h
[6]
  IC50: > 4000 µM
[7]
  Differential: >280
[8]
  IC50: 53 µM

## O=C(O)CC[C@H](NC(=O)c1c(F)c(F)c(N(CCCl)CCCl)c(F)c1F)C(=O)O
[1]
  half-life: 82.3 h
[2]
  K cat: 0 1/S
[4]
  IC50: > 4000 µM
[6]
  IC50: > 4000 µM
[8]
  IC50: > 4000 µM

## O=C(O)CC[C@H](NC(=O)c1cc(F)c(N(CCCl)CCCl)c(F)c1F)C(=O)O
[1]
  half-life: 21.7 h
[2]
  K cat: 1150 1/S
[3]
  Differential: >55
[4]
  IC50: 46 µM
[5]
  half-life: 6 h
[6]
  IC50: > 4000 µM
[7]
  Differential: >87
[8]
  IC50: 73 µM

## CS(=O)(=O)OCCN(CCCl)c1ccc(C(=O)N[C@@H](CCC(=O)O)C(=O)O)cc1
[2]
  K cat: 583 1/S
[4]
  IC50: 165 µM
[6]
  IC50: 3130 µM
[7]
  Differential: 19
[8]
  IC50: 1880 µM

B1: Carboxypeptidase G2 (Pseudomonas aeruginosa (strain ATCC 15692 / PAO1 / 1C / PRS 101 / LMG12228)), Q9I056 (protein)
chain: MHARRLPRLLPLALAFLLSPAAFAADTPAAELLRQAEAERPAYLDTLRQLVAVDSGTGQAEGLGQLSALLAERLQALGAQVRSAPATPSAGDNLVATLDGTGSKRFLLMIHYDTVFAAGSAAKRPFREDAERAYGPGVADAKGGVAMVLHALALLRQQGFRDYGRITVLFNPDEETGSAGSKQLIAELARQQDYVFSYEPPDRDAVTVATNGIDGLLLEVKGRSSHAGSAPEQGRNAILELSHQLLRLKDLGDPAKGTTLNWTLARGGEKRNIIPAEASAEADMRYSDPAESERVLADARKLTGERLVADTEVSLRLDKGRPPLVKNPASQRLAETAQTLYGRIGKRIEPIAMRFGTDAGYAYVPGSDKPAVLETLGVVGAGLHSEAEYLELSSIAPRLYLTVALIRELSAD
[9]
  Km: 2.8 µM
[10]
  Km: 2.6 µM
[11]
  Km: 3.4 µM
[12]
  Km: 1.18 µM
[13]
  Km: 1.1 µM
[14]
  Km: 1.74 µM
[15]
  Km: 1.71 µM
